Results reported in ChEMBL document CHEMBL1177862, “Novel effects of glycyrrhetinic acid on the central nervous system tumorigenic progenitor cells: induction of actin disruption and tumor cell-selective toxicity” (Eur J Med Chem, 2010).
Structures can show the parent of a compound that is named as a salt.

What was measured:
[1] = Down regulation of beta-actin protein expression in mouse SFME cells at IC50 after 8 hrs by Western blotting; type: functional, cell-based
Outline: (§1)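 They were run on SDS-PAGE, blotted to nitrocellulose and probed with mouse monoclonal anti-beta-actin, then AP-conjugated anti-mouse IgG1. GAPDH was the loading control. Bands were quantified by densitometry. Values are from at least 3 experiments, Student's t-test.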

[2] = Induction of F-actin disruption in mouse r/m HM-SFME-1 cells assessed as disappearance of F-actin extension at IC50 after 8 hrs by confocal laser scanning microscopy; type: functional, cell-based
Outline: (§2)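 After 8 h treatment, cells were fixed in 3.7% formaldehyde/PBS and permeabilized with 0.1% Triton X-100. F-actin was labeled with rhodamine-phalloidin. Slides were mounted in anti-fade medium and imaged by confocal laser scanning or fluorescence microscopy for peripheral F-actin extensions and lamellipodia.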

[3] = Antiproliferative activity against mouse SFME cells after 24 hrs by MTT assay; type: cell-based
Outline: (§3)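 Cells were kept in DME/F-12 with insulin, transferrin and EGF on fibronectin-coated dishes at 37 C in 20% O2/5% CO2. They were seeded at 1 x 10^4 cells/well and dosed at half confluency for 24 h. Cell number was read by MTT. Runs were in triplicate, repeated at least three times, as mean SD. IC50 was derived from concentration-response data.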

[4] = Induction of F-actin disruption in mouse SFME cells assessed as F-actin extension at IC50 after 8 hrs by confocal laser scanning microscopy; type: functional, cell-based; outline: as §2
[5] = Down regulation of beta-actin protein expression in mouse r/m HM-SFME-1 cells at IC50 after 8 hrs by Western blotting; type: functional, cell-based; outline: as §1
[6] = Antiproliferative activity against mouse r/m HM-SFME-1 cells after 24 hrs by MTT assay; type: functional, cell-based; outline: as §3
[7] = Antiproliferative activity against mouse r/m HM-SFME-1 cells at 10 uM after 24 hrs by MTT assay; type: functional; outline: as §3

| Compound | IC50 [1] | IC50 [2] | IC50 [3] | IC50 [4] | IC50 [5] | IC50 [6] | inhibition at 10 µM [7] |
| --- | --- | --- | --- | --- | --- | --- | --- |
| CC1(C)[C@@H](O)CC[C@]2(C)[C@H]3C(=O)C=C4[C@@H]5C[C@@](C)(C(=O)O)CC[C@]5(C)CC[C@@]4(C)[C@]3(C)CC[C@@H]12 [ENOXOLONE] | Not Active | Active | 18 µM | Not Active | Active | 7.3 µM | > 80% |
| COc1cccc2c1C(=O)c1c(O)c3c(c(O)c1C2=O)C[C@@](O)(C(=O)CO)C[C@@H]3O[C@H]1C[C@H](N)[C@H](O)[C@H](C)O1 [DOXORUBICIN HYDROCHLORIDE] | – | – | 0.8 µM | – | – | 64 µM | – |
| Nc1ccn([C@@H]2O[C@H](CO)[C@@H](O)[C@@H]2O)c(=O)n1 [CYTARABINE] | – | – | 0.8 µM | – | – | 33.3 µM | – |
| O=c1[nH]cc(F)c(=O)[nH]1 [FLUOROURACIL] | – | – | 3.2 µM | – | – | 48.5 µM | – |
| COc1cc([C@@H]2c3cc4c(cc3[C@@H](O[C@@H]3O[C@@H]5CO[C@@H](C)O[C@H]5[C@H](O)[C@H]3O)[C@H]3COC(=O)[C@H]23)OCO4)cc(OC)c1O [ETOPOSIDE] | – | – | 0.5 µM | – | – | 9 µM | – |
